In ChEMBL document CHEMBL1137002, “Synthesis and electrochemistry of 2-ethenyl and 2-ethanyl derivatives of 5-nitroimidazole and antimicrobial activity against Giardia lamblia” (J Med Chem, 2009):
Calls of active or inactive are those of the source. The calls are words filed in the database; no cut-off is given here.

Tests used:
Giardia intestinalis [1] = test: Antigiardial activity against Giardia lamblia trophozoites isolates after 2 days by bactiter-glo viability assay; assay type: functional, organism-based; details: Giardia duodenalis, 48 h
[2] = Therapeutic index, ratio of IC50 for human HeLa cells to EC50 for Giardia lamblia trophozoites isolates; assay type: cell-based; details: read-out: Ratio IC50/EC50
HeLa = test: Cytotoxicity against human HeLa cells after 2 days by Alamar blue assay; assay type: cell-based; details: 48 h
Giardia intestinalis [3] = test: Antigiardial activity against metronidazole-sensitive Giardia lamblia isolate 106 trophozoite after 2 days by bactiter-glo viability assay; assay type: functional, organism-based; details: Giardia duodenalis, isolate 106, 48 h
Outline: (§1)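 Trophozoites from mid-log cultures in TYI-S-33 with 10% bovine serum and 1 mg/mL bovine bile, grown anaerobically. Mz-resistant lines kept on 50 μM Mz but grown without it for 2–3 days beforehand. 1000–2000 cells/well, 1:3 serial dilutions, final 20 μM to 0.4 nM. 2 days at 37 °C anaerobically. ATP luminescence read-out. EC50 taken by graphic extrapolation of concentration–response curves. Mean ± SE of three experiments.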

Giardia intestinalis [4] = test: Antigiardial activity against Giardia lamblia GS/M trophozoites infected in C57BL/6 mouse assessed as reduction in live trophozoite number in small intestine at 10 mg/kg, po administered as 5 doses for 3 days relative to control; assay type: functional; details: for Activity: Giardia duodenalis
Outline: (§2)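 Adult C57BL/6 mice infected orally with G. lamblia GS/M trophozoites; from 2 days post-infection, five oral gavage doses over 3 days (10 or 2 mg/kg), with controls given methylcellulose/PBS vehicle. Day 5: whole small intestine opened, placed in PBS on ice 10 min, shaken, and live trophozoites counted by hemocytometer under phase contrast. Mean ± SE of 3–7 animals; t test versus vehicle controls, p < 0.05.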

Giardia intestinalis [5] = test: Antigiardial activity against Giardia lamblia GS/M trophozoites infected in C57BL/6 mouse assessed as parasite eradication in small intestine at 10 mg/kg, po administered as 5 doses for 3 days; assay type: functional, organism-based; set-up: dose 10 mg/kg; details: Giardia duodenalis; outline: as §2
Giardia intestinalis [6] = test: Antigiardial activity against metronidazole-resistant Giardia lamblia isolate 106 trophozoite after 2 days by bactiter-glo viability assay; assay type: functional, organism-based; details: Giardia duodenalis, isolate 106, 48 h; outline: as §1
Mus musculus = test: Toxicity in C57BL/6 mouse at 10 mg/kg, po after 3 days; assay type: organism-based; set-up: dose 10 mg/kg, route oral; details: in vivo, 72 h
Outline: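 G. lamblia GS/M-infected adult C57BL/6 mice were watched for clinically observable untoward effects across the 3-day treatment period, which consisted of five oral gavage doses at 10 mg/kg in methylcellulose/PBS given from day 2 after infection.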

Giardia intestinalis [7] = test: Antigiardial activity against metronidazole-resistant Giardia lamblia isolate 713 trophozoite after 2 days by bactiter-glo viability assay; assay type: functional, organism-based; details: Giardia duodenalis, isolate 713, 48 h; outline: as §1
Giardia intestinalis [8] = test: Antigiardial activity against metronidazole-sensitive Giardia lamblia isolate 713 trophozoite after 2 days by bactiter-glo viability assay; assay type: functional, organism-based; details: Giardia duodenalis, isolate 713, 48 h; outline: as §1
Giardia intestinalis [9] = test: Antigiardial activity against Giardia lamblia GS/M trophozoites infected in C57BL/6 mouse assessed as reduction in live trophozoite number in small intestine at 2 mg/kg, po administered as 5 doses for 3 days; assay type: functional, organism-based; set-up: dose 2 mg/kg; details: Giardia duodenalis; outline: as §2

Row | Structure (SMILES) | EC50 (Giardia intestinalis [1]; read-out: pEC50 (converted)) [nM] | selectivity ratio [2] | IC50 (HeLa) [nM] | EC50 (Giardia intestinalis [3]) [nM] | Activity (Giardia intestinalis [4]) | Activity (Giardia intestinalis [5]) | EC50 (Giardia intestinalis [6]) [nM] | Activity (Mus musculus) | EC50 (Giardia intestinalis [7]) [nM] | EC50 (Giardia intestinalis [8]) [nM] | EC50 (Giardia intestinalis [1]; read-out: EC50) [nM] | Activity (Giardia intestinalis [9]) | fold change (FC) (Giardia intestinalis [4])
1 | COc1ccc(/C=C/c2ncc([N+](=O)[O-])n2C)c(OC)c1OC | 617 | > 162 | > 100000 |  |  |  |  |  |  |  |  |  | 
2 | Cn1c([N+](=O)[O-])cnc1/C=C/c1cccc(Cl)c1 | 21.9 | 1380 | 30200 |  |  |  |  |  |  |  |  |  | 
3 | Cc1ccccc1/C=C/c1ncc([N+](=O)[O-])n1C | 69.2 | 1350 |  |  |  |  |  |  |  |  |  |  | 
4 | Cn1c([N+](=O)[O-])cnc1/C=C/c1ccco1 | 33.9 | 2750 |  | 363 | Active | Active | 35.5 | Non-toxic | 20.4 | 490 |  |  | 
5 | Cn1c([N+](=O)[O-])cnc1/C=C/c1ccc(Cl)cc1 | 52.5 | 1740 | 91200 | 257 |  |  | 72.4 |  | 36.3 | 145 |  |  | 
6 | Cn1c([N+](=O)[O-])cnc1/C=C/c1ccccc1Br | 49 | 1480 | 72400 | 282 |  |  | 41.7 |  | 18.2 | 117 |  |  | 
7 | Cn1c([N+](=O)[O-])cnc1/C=C/c1cccc2ccccc12 |  | 1000 | 100000 |  |  |  |  |  |  |  | 100 |  | 
8 | Cc1ccc(C(O)C(O)c2ncc([N+](=O)[O-])n2C)cc1 (configuration not stated) | 832 | > 120 | > 100000 |  |  |  |  |  |  |  |  |  | 
9 | Cn1ccnc1/C=C/c1ncc([N+](=O)[O-])n1C | 75.9 | 1200 | 91200 | 251 | Active | Active | 87.1 | Non-toxic | 51.3 | 1170 |  | Active | 
10 | Cn1c([N+](=O)[O-])cnc1/C=C/c1cccc(F)c1 | 40.7 | > 2460 | > 100000 | 93.3 | Active | Active | 30.9 | Non-toxic | 25.7 | 123 |  | Active | 
11 | Cn1c([N+](=O)[O-])cnc1/C=C/c1ccc2ccccc2c1 | 60.3 | 1620 |  |  |  |  |  |  |  |  |  |  | 
12 | Cn1c([N+](=O)[O-])cnc1/C=C/c1ccc(OC(F)(F)F)cc1 | 741 | 112 | 83200 |  |  |  |  |  |  |  |  |  | 
13 | Cn1c([N+](=O)[O-])cnc1CCc1ccccc1 | 209 | > 474 | > 100000 | 2570 |  |  | 174 | Non-toxic | 102 | 5010 |  |  | 
14 | Cc1cc(C)c(/C=C/c2ncc([N+](=O)[O-])n2C)c(C)c1 | 339 | 32 |  | 427 |  |  | 204 |  | 229 | 1290 |  |  | 
15 | Cn1c([N+](=O)[O-])cnc1/C=C/c1ccccc1 | 38.9 | > 2570 | > 100000 | 398 | Active | Active | 55 | Non-toxic | 20.4 | 525 |  |  | 
16 | Cn1c([N+](=O)[O-])cnc1/C=C/c1cccs1 | 81.3 | 1120 | 91200 |  |  |  |  |  |  |  |  |  | 
17 | Cn1c([N+](=O)[O-])cnc1/C=C/c1ccc2c(c1)OCO2 | 69.2 | 1070 | 74100 |  |  |  |  |  |  |  | 69 |  | 
18 | Cn1c([N+](=O)[O-])cnc1CCc1ccc(Br)cc1 | 1150 | 85 |  |  |  |  |  |  |  |  | 1150 |  | 
19 | Cc1ccc(CCc2ncc([N+](=O)[O-])n2C)cc1 | 282 | > 357 | > 100000 |  |  |  |  |  |  |  |  |  | 

Row | Structure (SMILES) | EC50 (Giardia intestinalis [1]; read-out: pEC50 (converted)) [nM] | selectivity ratio [2] | IC50 (HeLa) [nM] | EC50 (Giardia intestinalis [3]) [nM] | Activity (Giardia intestinalis [4]) | Activity (Giardia intestinalis [5]) | EC50 (Giardia intestinalis [6]) [nM] | Activity (Mus musculus) | EC50 (Giardia intestinalis [7]) [nM] | EC50 (Giardia intestinalis [8]) [nM] | EC50 (Giardia intestinalis [1]; read-out: EC50) [nM] | Activity (Giardia intestinalis [9]) | fold change (FC) (Giardia intestinalis [4])
20 | Cn1c([N+](=O)[O-])cnc1C(O)C(O)c1ccc(Br)cc1 (configuration not stated) | 447 | 208 | 91200 |  |  |  |  |  |  |  |  |  | 
21 | COc1cccc(/C=C/c2ncc([N+](=O)[O-])n2C)c1 | 155 | > 646 | > 100000 |  |  |  |  |  |  |  |  |  | 
22 | Cc1ccc(/C=C/c2ncc([N+](=O)[O-])n2C)cc1 | 162 |  | > 100000 |  |  |  |  |  |  |  |  |  | 
23 | Cc1ccc(C(Br)C(Br)c2ncc([N+](=O)[O-])n2C)cc1 (configuration not stated) | 64.6 | 174 | 11200 |  |  |  |  |  |  |  |  |  | 
24 | Cn1c([N+](=O)[O-])cnc1/C=C/c1ccc(Cl)cc1Cl | 234 | > 427 | > 100000 |  |  |  |  |  |  |  |  |  | 
25 | Cn1c([N+](=O)[O-])cnc1C(Br)C(Br)c1ccc(Br)cc1 (configuration not stated) | 347 | 23 | 7940 | 2880 |  |  | 214 |  | 182 | 479 |  |  | 
26 | Cn1c([N+](=O)[O-])cnc1/C=C/c1cccc(I)c1 | 93.3 | 339 |  |  |  |  |  |  |  |  |  |  | 
27 | CCOC(OCC)c1ccc(/C=C/c2ncc([N+](=O)[O-])n2C)cc1 | 52.5 | 1860 |  | 200 |  |  | 64.6 |  | 32.4 | 708 |  |  | 
28 | Cn1c([N+](=O)[O-])cnc1/C=C/c1ccccc1-c1ccccc1 | 851 | > 117 | > 100000 | 1230 |  |  | 537 |  | 347 | 4570 |  |  | 
29 | Cn1c([N+](=O)[O-])cnc1/C=C/c1ccccc1Cl | 72.4 | > 1380 | > 100000 | 251 |  |  | 60.3 |  | 30.2 | 115 |  |  | 
30 | Cn1c([N+](=O)[O-])cnc1/C=C/c1ccccc1I | 60.3 | > 1660 | > 100000 |  |  |  |  |  |  |  |  |  | 
31 | Cn1c([N+](=O)[O-])cnc1/C=C/c1cccc(Br)c1 | 46.8 | 1860 | 87100 | 115 |  |  | 42.7 |  | 32.4 | 126 |  |  | 
32 | CC(=O)OC(c1ccc(C)cc1)C(OC(C)=O)c1ncc([N+](=O)[O-])n1C (configuration not stated) | 316 | > 319 | > 100000 | 3090 |  |  | 513 |  | 174 | 5130 |  |  | 
33 | Cc1ncc([N+](=O)[O-])n1CCO [METRONIDAZOLE] |  |  |  | 25700 |  | inactive | 3980 |  | 1480 | 44700 | 2630 | inactive | 1000
34 | Cn1c([N+](=O)[O-])cnc1/C=C/c1ccc(Br)cc1 | 49 | 1480 | 72400 | 200 | inactive |  | 72.4 | Non-toxic | 8.13 | 91.2 |  | inactive | 
35 | Cn1c([N+](=O)[O-])cnc1/C=C/c1ccsc1 | 97.7 | > 1020 | > 100000 | 389 |  |  | 91.2 | Non-toxic | 24.5 | 1050 |  |  | 
36 | CC(=O)OC(c1ccc(Br)cc1)C(OC(C)=O)c1ncc([N+](=O)[O-])n1C (configuration not stated) | 224 | 436 |  |  |  |  |  |  |  |  |  |  | 
37 | Cc1cccc(/C=C/c2ncc([N+](=O)[O-])n2C)c1 | 39.8 | 776 | 30900 |  |  |  |  |  |  |  |  |  | 
